Assays:
[1] = biological target: T1, Gonadotropin-releasing hormone receptor (Homo sapiens, UniProt P30968); assay: Antagonist concentration required to inhibit specific binding of [125I]leuprorelin to human luteinizing releasing hormone receptor in cloned chinese hamster ovary (CHO) cells.; type: cell-based
T1 sequence (P30968 whole entry): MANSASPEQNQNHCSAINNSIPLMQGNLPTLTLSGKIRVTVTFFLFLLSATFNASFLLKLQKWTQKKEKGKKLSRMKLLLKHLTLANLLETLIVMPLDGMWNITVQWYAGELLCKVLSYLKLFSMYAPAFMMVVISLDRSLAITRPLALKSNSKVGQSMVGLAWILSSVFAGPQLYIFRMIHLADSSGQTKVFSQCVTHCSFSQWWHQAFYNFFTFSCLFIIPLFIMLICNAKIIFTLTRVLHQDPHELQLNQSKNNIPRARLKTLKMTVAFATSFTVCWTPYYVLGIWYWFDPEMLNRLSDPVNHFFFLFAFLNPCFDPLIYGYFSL

[2] = Tested for oral absorption in Cynomolgus Monkey at the dose of 10 mg/kg, activity expressed as Cmax; type: ADME, organism-based, Macaca fascicularis; design: dose 10 mg/kg, route oral; settings: in vivo
Procedure, shortened: (§1)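 Single oral dose of 10 mg/kg as suspension in 0.5% methylcellulose to female cynomolgus monkeys (4–8 years, n = 3). Forearm-vein heparin plasma taken at 1, 3 and 6 h, deproteinized with 5% acetonitrile/0.05% TFA, compound measured by reverse-phase HPLC with UV detection at 320 nm.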

[3] = test system: Cynomolgus monkey; assay: (§2) Tested for oral absorption in Cynomolgus Monkey at the dose of 10 mg/kg, activity expressed as area under curve (AUC); type: ADME, organism-based, Macaca fascicularis; design: dose 10 mg/kg, route oral; settings: in vivo; procedure, shortened: as §1
[4] = Tested for oral absorption in Cynomolgus Monkey at the dose of 10 mg/kg, activity expressed as Tmax (time required for Cmax); type: ADME, organism-based, Macaca fascicularis; design: dose 10 mg/kg, route oral; settings: in vivo; procedure, shortened: as §1
[5] = as §2; type: ADME, organism-based, Macaca fascicularis; design: dose 10 mg/kg, route oral; settings: in vivo; procedure, shortened: as §1
[6] = Tested for plasma LH concentration in Castarted male Cynomolgus monkeys for oral administration at the dose of 30 mg/kg after 2 h; type: functional, Cercopithecidae
Procedure, shortened: (§3)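 Castrated (more than 6 months) male cynomolgus monkeys aged 4–9 years, chair-restrained, dosed orally at 30 mg/kg (3 mL/kg, n = 3) as suspension in 0.5% methylcellulose/1.2% citric acid; vehicle controls n = 3. Plasma LH from femoral-vein samples through 48 h, assayed by bioassay with mouse testicular cells; mean ± SEM and % of pretreatment.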

[7] = Tested for plasma LH concentration in Castarted male Cynomolgus monkeys for oral administration at the dose of 10 mg/kg after 0 h; type: functional, Cercopithecidae
Procedure, shortened: (§4)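 Male cynomolgus monkeys (4–9 years), castrated more than 6 months earlier and chair-restrained, given 10 mg/kg orally (3 mL/kg, n = 3) in 0.5% methylcellulose with 1.2% citric acid; vehicle group n = 3. Femoral-vein heparin plasma taken at 0–48 h; LH measured by mouse testicular cell bioassay. Mean ± SEM, also as % of 0 h value.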

[8] = Tested for plasma LH concentration in Castarted male Cynomolgus monkeys for oral administration at the dose of 10 mg/kg after 4 h; type: functional, Cercopithecidae; procedure, shortened: as §4
[9] = Tested for plasma LH concentration in Castarted male Cynomolgus monkeys for oral administration at the dose of 10 mg/kg after 8 h; type: functional, Cercopithecidae; procedure, shortened: as §4
[10] = Tested for plasma LH concentration in Castarted male Cynomolgus monkeys for oral administration at the dose of 10 mg/kg after 2 h; type: functional, Cercopithecidae; procedure, shortened: as §4
[11] = Tested for plasma LH concentration in Castarted male Cynomolgus monkeys for oral administration at the dose of 30 mg/kg after 0 h; type: functional, Cercopithecidae; procedure, shortened: as §3
[12] = Tested for plasma LH concentration in Castarted male Cynomolgus monkeys for oral administration at the dose of 30 mg/kg after 8 h; type: functional, Cercopithecidae; procedure, shortened: as §3
[13] = Tested for plasma LH concentration in Castarted male Cynomolgus monkeys for oral administration at the dose of 10 mg/kg after 48 h; type: functional, Cercopithecidae; procedure, shortened: as §4
[14] = Tested for plasma LH concentration in Castarted male Cynomolgus monkeys for oral administration at the dose of 30 mg/kg after 48 h; type: functional, Cercopithecidae; procedure, shortened: as §3
[15] = Tested for plasma LH concentration in Castarted male Cynomolgus monkeys for oral administration at the dose of 30 mg/kg after 4 h; type: functional, Cercopithecidae; procedure, shortened: as §3
[16] = Tested for plasma LH concentration in Castarted male Cynomolgus monkeys for oral administration at the dose of 10 mg/kg after 24 h; type: functional, Cercopithecidae; procedure, shortened: as §4
[17] = Tested for plasma LH concentration in Castarted male Cynomolgus monkeys for oral administration at the dose of 30 mg/kg after 24 h; type: functional, Cercopithecidae; procedure, shortened: as §3

Structure (SMILES)	IC50 [1] [µM]	also measured
CCC(=O)Nc1ccc(-c2sc3c(c2CN(C)Cc2ccccc2)c(=O)n(-c2cccc(OC)c2)c(=O)n3Cc2c(F)cccc2F)cc1	0.0002	–
CNC(=O)Nc1ccc(-c2sc3c(c2CN(C)Cc2ccccc2)c(=O)n(-c2ccccc2)c(=O)n3Cc2c(F)cccc2F)cc1	0.0001	–
CCC(=O)Nc1ccc(-c2sc3c(c2CN(C)Cc2ccccc2)c(=O)n(-c2ccccc2)c(=O)n3Cc2c(F)cccc2F)cc1	–	Cmax [2]: 630 nM; AUC [3]: 2.5 µM·h; Tmax [4]: 3 h
CCC(=O)N(C)c1ccc(-c2sc3c(c2CN(C)Cc2ccccc2)c(=O)n(-c2cccc(OC)c2)c(=O)n3Cc2c(F)cccc2F)cc1	0.02	–
CCONC(=O)Nc1ccc(-c2sc3c(c2CN(C)Cc2ccccc2)c(=O)n(-c2ccccc2)c(=O)n3Cc2c(F)cccc2F)cc1	0.0002	–
COc1ccc(-c2sc3c(c2CN(C)Cc2ccccc2)c(=O)n(-c2ccccc2)c(=O)n3Cc2c(F)cccc2F)cc1	0.05	–
COc1ccc(-c2sc3c(c2CN(C)Cc2ccccc2)c(=O)n(CC(C)C)c(=O)n3Cc2c(F)cccc2F)cc1	0.4	–
COc1ccc(-c2sc3c(c2CN(C)Cc2ccccc2)c(=O)n(Cc2ccccc2)c(=O)n3Cc2c(F)cccc2F)cc1	0.4	–
CC(C)ONC(=O)Nc1ccc(-c2sc3c(c2CN(C)Cc2ccccc2)c(=O)n(-c2ccccc2)c(=O)n3Cc2c(F)cccc2F)cc1	0.0006	–
CN(Cc1ccccc1)Cc1c(-c2ccc(NC(=O)NO)cc2)sc2c1c(=O)n(-c1ccccc1)c(=O)n2Cc1c(F)cccc1F	0.0004	–
COc1ccc(-c2sc3c(c2CN(C)Cc2ccccc2)c(=O)n(-c2ccccc2Cl)c(=O)n3Cc2c(F)cccc2F)cc1	0.08	–
COc1ccc(-c2sc3c(c2CN(C)Cc2ccccc2)c(=O)n(-c2ccc(Cl)cc2)c(=O)n3Cc2c(F)cccc2F)cc1	0.2	–
COc1ccc(-c2sc3c(c2CN(C)Cc2ccccc2)c(=O)n(-c2cccc(Cl)c2)c(=O)n3Cc2c(F)cccc2F)cc1	0.2	–
COc1cccc(-n2c(=O)c3c(CN(C)Cc4ccccc4)c(-c4ccc([N+](=O)[O-])cc4)sc3n(Cc3c(F)cccc3F)c2=O)c1	0.02	–
CC(C)NC(=O)Nc1ccc(-c2sc3c(c2CN(C)Cc2ccccc2)c(=O)n(-c2ccccc2)c(=O)n3Cc2c(F)cccc2F)cc1	0.0002	–
COc1cccc(-n2c(=O)c3c(CN(C)Cc4ccccc4)c(-c4ccc(N)cc4)sc3n(Cc3c(F)cccc3F)c2=O)c1	0.001	–
CN(Cc1ccccc1)Cc1c(-c2ccc(NC(=O)c3ccccc3)cc2)sc2c1c(=O)n(-c1ccccc1)c(=O)n2Cc1c(F)cccc1F	0.001	–
CC(C)C(=O)Nc1ccc(-c2sc3c(c2CN(C)Cc2ccccc2)c(=O)n(-c2ccccc2)c(=O)n3Cc2c(F)cccc2F)cc1	0.0004	–
COc1ccc(-c2sc3c(c2CN(C)Cc2ccccc2)c(=O)n(-c2ccc(OC)cc2)c(=O)n3Cc2c(F)cccc2F)cc1	0.03	–
COc1cccc(-n2c(=O)c3c(CN(C)Cc4ccccc4)c(-c4ccc(NC(=O)C(C)C)cc4)sc3n(Cc3c(F)cccc3F)c2=O)c1	0.0003	–
COc1ccc(-c2sc3c(c2CN(C)Cc2ccccc2)c(=O)n(-c2ccccc2OC)c(=O)n3Cc2c(F)cccc2F)cc1	0.2	–
COc1ccc(-c2sc3c(c2CN(C)Cc2ccccc2)c(=O)n(-c2cccc(OC)c2)c(=O)n3Cc2c(F)cccc2F)cc1	0.02	–
CCNC(=O)Nc1ccc(-c2sc3c(c2CN(C)Cc2ccccc2)c(=O)n(-c2ccccc2)c(=O)n3Cc2c(F)cccc2F)cc1	–	Cmax [2]: 63 nM; AUC [5]: 0.27 µM·h; Tmax [4]: 3 h
COc1ccc(-c2sc3c(c2CN(C)Cc2ccccc2)c(=O)n(C2CCCCC2)c(=O)n3Cc2c(F)cccc2F)cc1	0.7	–
CONC(=O)Nc1ccc(-c2sc3c(c2CN(C)Cc2ccccc2)c(=O)n(-c2ccccc2)c(=O)n3Cc2c(F)cccc2F)cc1 [SUFUGOLIX]	–	LH concentration [6]: 0.55 mU ml-1; LH concentration [7]: 1.01 mU ml-1; LH concentration [8]: 0.37 mU ml-1; LH concentration [9]: 0.19 mU ml-1; LH concentration [10]: 0.74 mU ml-1; LH concentration [11]: 0.91 mU ml-1; LH concentration [12]: 0.13 mU ml-1; Cmax [2]: 210 nM; LH concentration [13]: 0.76 mU ml-1; AUC [5]: 0.85 µM·h; LH concentration [14]: 0.71 mU ml-1; Tmax [4]: 6 h; LH concentration [15]: 0.25 mU ml-1; LH concentration [16]: 0.18 mU ml-1; LH concentration [17]: 0.1 mU ml-1
